Measured values from PMC10968941 (International Journal of Nanomedicine, 2024).

What was measured:
Caco-2 cells = assay: Caco-2 permeability assay; format: in vitro ADME, human; conditions: Caco-2 Transwell, apical to basolateral, RP-HPLC
Procedure, shortened: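 Caco-2 cells seeded at 1 × 10^5 cells/well on 0.4 µm Transwell membranes and grown to a monolayer checked by TEER. Medium replaced with HBSS before dosing.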

[1] = molecular target: pepsin from porcine stomach mucosa (Sus scrofa, UniProt P00791); assay: Stability test in simulated gastric fluid; format: in vitro ADME; conditions: 37°C; for Degradation in simulated gastric fluid with pepsin: up to 120 min
Procedure, shortened: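 Simulated gastric fluid: 200 mg NaCl and 64 mg porcine pepsin in 100 mL water plus 0.7 mL HCl, pH 1.2. Peptide (10 mg/mL in 0.1 M ammonium bicarbonate, 0.1 mL) mixed with 0.9 mL SGF at 37°C. Sampled at 0, 5, 15, 30, 60 and 120 min; quenched with 0.2 M NaOH; analysed by RP-HPLC. PEG 200, 400, 1000 or 4000 tested at 0%, 20% and 40% in SGF.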

Sequence of pepsin from porcine stomach mucosa (P00791 60-385): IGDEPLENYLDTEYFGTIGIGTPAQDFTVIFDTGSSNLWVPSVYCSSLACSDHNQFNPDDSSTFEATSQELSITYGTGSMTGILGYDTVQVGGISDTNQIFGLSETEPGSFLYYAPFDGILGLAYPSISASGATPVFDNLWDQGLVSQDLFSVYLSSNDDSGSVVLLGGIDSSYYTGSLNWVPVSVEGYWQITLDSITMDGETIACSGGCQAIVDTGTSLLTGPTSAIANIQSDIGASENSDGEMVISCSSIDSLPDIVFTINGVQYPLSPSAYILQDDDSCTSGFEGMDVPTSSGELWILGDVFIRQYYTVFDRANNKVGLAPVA

For CCCCCCCCCCCCCCCC(=O)N[C@@H](CCC(=O)NCCCC[C@H](NC(=O)[C@H](C)NC(=O)[C@H](C)NC(=O)[C@H](CCC(N)=O)NC(=O)CNC(=O)[C@H](CCC(=O)O)NC(=O)[C@H](CC(C)C)NC(=O)[C@H](Cc1ccc(O)cc1)NC(=O)[C@H](CO)NC(=O)[C@H](CO)NC(=O)[C@@H](NC(=O)[C@H](CC(=O)O)NC(=O)[C@H](CO)NC(=O)[C@@H](NC(=O)[C@H](Cc1ccccc1)NC(=O)[C@@H](NC(=O)CNC(=O)[C@H](CCC(=O)O)NC(=O)[C@H](C)NC(=O)[C@@H](N)Cc1cnc[nH]1)[C@@H](C)O)[C@@H](C)O)C(C)C)C(=O)N[C@@H](CCC(=O)O)C(=O)N[C@@H](Cc1ccccc1)C(=O)N[C@H](C(=O)N[C@@H](C)C(=O)N[C@@H](Cc1c[nH]c2ccccc12)C(=O)N[C@@H](CC(C)C)C(=O)N[C@H](C(=O)N[C@@H](CCCNC(=N)N)C(=O)NCC(=O)N[C@@H](CCCNC(=N)N)C(=O)NCC(=O)O)C(C)C)[C@@H](C)CC)C(=O)O [LG, liraglutide], the “LG at the basolateral side after 2 h treatment” value (Caco-2 cells) was “undetected”, the “Degradation in simulated gastric fluid with pepsin” value ([1]; SGF pH 1.2 with pepsin) was “rapid degradation” and the “Degradation in simulated gastric fluid with pepsin” value ([1]; SGF pH 1.2 with pepsin, listed as free LG) was “fully degraded”. The “Degradation in simulated gastric fluid in the absence of pepsin” value ([1]; SGF pH 1.2 without pepsin) was “degradation was not observed”, the “Time to entire degradation in simulated gastric fluid, LG with PEG 1000” value ([1]; formulation containing PEG 1000, SGF pH 1.2 with pepsin) was ≤ 60 min and the “Time to entire degradation in simulated gastric fluid, LG with PEG 4000” value ([1]; formulation containing PEG 4000, SGF pH 1.2 with pepsin) was ≤ 60 min.
